Experiment [1] addresses T1, Androgen receptor (Rattus norvegicus, UniProt P15207).
T1 sequence (P15207 whole entry): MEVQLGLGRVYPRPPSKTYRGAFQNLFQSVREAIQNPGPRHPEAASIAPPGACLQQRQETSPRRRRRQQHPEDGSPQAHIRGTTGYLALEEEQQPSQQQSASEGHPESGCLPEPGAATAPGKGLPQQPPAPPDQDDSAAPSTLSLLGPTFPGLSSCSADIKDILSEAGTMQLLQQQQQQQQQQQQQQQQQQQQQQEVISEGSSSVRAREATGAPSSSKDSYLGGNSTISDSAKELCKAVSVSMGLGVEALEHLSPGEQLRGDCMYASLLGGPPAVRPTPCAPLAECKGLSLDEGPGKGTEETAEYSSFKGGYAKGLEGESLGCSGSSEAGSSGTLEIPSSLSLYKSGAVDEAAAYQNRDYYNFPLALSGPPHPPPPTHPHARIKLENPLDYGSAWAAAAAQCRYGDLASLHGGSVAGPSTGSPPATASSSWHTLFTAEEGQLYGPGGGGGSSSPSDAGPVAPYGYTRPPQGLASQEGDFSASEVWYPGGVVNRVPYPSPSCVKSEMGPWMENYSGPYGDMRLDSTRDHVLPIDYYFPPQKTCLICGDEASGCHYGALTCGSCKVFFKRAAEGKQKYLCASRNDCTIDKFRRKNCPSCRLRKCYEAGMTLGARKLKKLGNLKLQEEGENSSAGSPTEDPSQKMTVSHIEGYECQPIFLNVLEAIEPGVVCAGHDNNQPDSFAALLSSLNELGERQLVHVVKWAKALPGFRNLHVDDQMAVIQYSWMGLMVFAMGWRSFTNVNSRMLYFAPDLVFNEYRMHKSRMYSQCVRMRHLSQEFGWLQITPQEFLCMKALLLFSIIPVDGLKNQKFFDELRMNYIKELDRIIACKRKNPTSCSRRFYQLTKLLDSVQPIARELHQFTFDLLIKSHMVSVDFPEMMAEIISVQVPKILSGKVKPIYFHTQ
The experiment is described as follows: Antagonist activity at GAL4-DBD fused rat androgen receptor expressed in UAS-bla 293 cells assessed as reduction in R1881-induced activation incubated for 16 hrs followed by fluorescence substrate addition and measured after 2 hrs by beta lactamase reporter gene assay. The class given is cell-based. Background: In a reporter assay the amount or activity of a reporter protein is the signal.

For experiment [2], the system named is DU-145. Briefly: Antiproliferative activity against human DU145 cells assessed as reduction in cell growth incubated for 96 hrs by propidium iodide based 2D monolayer assay. The class given is functional. To be noted: DU-145, 96 h. In a few lines:
(§1)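 After 24 h recovery, compound in medium or medium alone (control wells) was added at 10 half-log concentrations from 0.0032 to 100 µM, in triplicate, with at most 0.3% DMSO. After 96 h, wells were PBS-washed, stained with 7 µg/ml PI and 0.1% Triton X-100, and fluorescence read at 530/620 nm. IC50 came from a 4-parameter fit, geometric mean.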

The subject of experiment [3] is VCaP. The experiment is described as follows: Antiproliferative activity against human VCaP cells assessed as reduction in cell growth incubated for 96 hrs by propidium iodide based 2D monolayer assay. The class given is functional. In a few lines:
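VCaP cells in RPMI 1640 with 10% FCS at 37 °C, 5% CO2, seeded 4,000–20,000 cells/well and left 24 h before dosing. Compounds from DMSO stocks were diluted in half-log steps in medium, 10 concentrations 0.0032–100 μM, triplicate wells, max 0.3% DMSO. After 96 h, cells were washed, stained with 7 μg/ml propidium iodide plus 0.1% Triton X-100 for 1–2 h at room temperature, and fluorescence read at ex 530/em 620 nm.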

Experiment [4] concerns CWR22R. The experiment is described as follows: Antiproliferative activity against human 22Rv1 cells assessed as reduction in cell growth incubated for 96 hrs by propidium iodide based 2D monolayer assay. It is filed as functional. To be noted: 22Rv1, 96 h. The method, boiled down:
as §1

The test system of experiment [5] is LNCaP. The experiment is described as follows: Antiproliferative activity against human LNCAP cells assessed as reduction in cell growth incubated for 96 hrs by propidium iodide based 2D monolayer assay. It is filed as functional. The method, boiled down:
as §1

The IC50 is the concentration that gives 50% inhibition. For the compound `CC(O)(COc1ccc(C#N)cc1)C(=O)Nc1ccc(C#N)c(C(F)(F)F)c1` (racemic), the IC50 is 0.036 µM in experiment [1]; 44.6 µM in experiment [2]; 24.5 µM in experiment [3]; 24.8 µM in experiment [4]; 20.9 µM in experiment [5].

The values above are taken from ChEMBL document CHEMBL4364301 (Eur J Med Chem, 2019).
